Bioassay records as filed in PubChem BioAssay.
Shown is part of a subset that was picked to be rich in hits.
CHOP UPR activ: activators of apoptotic arm of unfolded protein response (CHOP); AID 449763; CHO-CHOP luciferase reporter, UPR activation, luminescence; percent of tunicamycin response over DMSO baseline; actives 0.34% (n = 330,000); activation, % at 10 µM;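 active = at 10 µM dose, activation of 40% or more, normalized to positive control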;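 also: 100% = tunicamycin at 10 µg/mL and 0% = DMSO alone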
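System: CHO-CHOP luciferase reporter cell line; amount: 500 cells/well; buffer or medium: F12 medium containing 10% fetal bovine serum; incubation: 6 h compound exposure at 37 °C after overnight seeding; measured by: luciferase luminescence after 10 min with Steady-Glo reagent; evaluation: % reporter activation, DMSO baseline versus tunicamycin full activation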
CHOP inh: CHOP inhibition in unfolded protein response; CHO-K1 CHOP-promoter luciferase, tunicamycin-induced, 15-18 h; inhibition, % at 10 µM; actives 3.8% (n = 220,000);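 active = compounds that reduced the stress-induced luciferase reporter signal by more than about 70% of percent inhibition, limit read from the data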;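 also: 0% = tunicamycin plus vehicle and 100% = wells without tunicamycin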
697 NFkB inh: lowers PMA/ionomycin-induced NF-kB signal in 697 B cells; AID 435022; actives 0.33% (n = 330,000); 697 B-cell NF-kB luciferase reporter, 16 h; inhibition, % at 4 µM; in the data active = inhibition above about 35%
Jurkat NFkB inh: inhibitors of the PMA/ionomycin-induced NF-kB reporter in Jurkat cells | actives 0.53% (n = 330,000) | inhibition, % at 4 µM | PMA/ionomycin-induced NF-kB luciferase reporter, luminescence; in the data active = inhibition above about 50%
XBP1 UPR activ: adaptive UPR (XBP1) activation; CHO-XBP1 luciferase reporter, IRE1-XBP1 UPR activation, luminescence; percent of tunicamycin response, DMSO as zero; actives 0.33% (n = 330,000); activation, % at 20 µM;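 active = versus positive control, 20 µM dose yields 30% or more activation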;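 also: 100% = tunicamycin at 10 µg/mL and 0% = DMSO only wells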
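Signal: luciferase luminescence; Assay system: CHO-XBP1 luciferase reporter cells; Amount: one thousand reporter cells per well; Dosing: 20 µM single concentration, DMSO 1%; Benchmarks: high control tunicamycin 10 µg/mL final, low control DMSO vehicle only; Schedule: 6 h compound exposure at 37 °C, 5% CO2; Evaluation: percent activation relative to tunicamycin reference.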
697 NFkB conf: lowers PMA/ionomycin-induced NF-kB signal in 697 B cells. shares compounds with 697 NFkB inh. 697 B-cell NF-kB luciferase, 16 h. inhibition, % at 4 µM. actives 35% (n = 2,000). AID 449746; in the data active = inhibition mostly above about 28%, no sharp cut-off; inactive = mostly below about 22%
The depositor's hits bear a star; i = inactive; . = no result shown.

SMILES	CHOP UPR activ	CHOP inh	697 NFkB inh	Jurkat NFkB inh	XBP1 UPR activ	697 NFkB conf
Fc1c(F)c(F)c(CSc2nc3ccccc3[nH]2)c(F)c1F	2.0	48.2	-8.9	-22.8	2.1	.
CNS(=O)(=O)c1cn(CC(=O)NCc2ccc(F)cc2)cc1S(=O)(=O)NC	0.8	.	3.6	2.3	-2.5	.
O=C(c1cccc2ccccc12)N1CCCCC1	-0.6	.	-4.3	15.3	-1.6	.
Cc1ccc2c(c1)NC(=O)c1cc([N+](=O)[O-])ccc1O2	-1.3	9.6	-6.7	-3.9	1.7	.
COc1ccc(-n2c(-c3ccc(Cl)cc3)c[n+]3c2CCCCC3)cc1	-1.9	24.1	-22.3	7.1	0.0	.
CCc1ccc(NC(=O)Nc2ccsc2C(=O)OC)cc1	0.7	.	-357.9	-32.1	-4.0	-315.4
Cc1nn(-c2ccc(N3CCCCC3)nn2)c(C)c1CCC(=O)Nc1ccccc1F	6.0	.	51.4*	-37.5	-0.9	47.8*
COc1ccc(-c2csc(N3C(=N)SCC3=O)n2)cc1	0.8	-13.4	-378.4	-104.2	-4.5	-312.9
Cn1c(=O)c(C(=O)Nc2ccccn2)c(O)c2ccccc21	4.2	71.9*	-300.3	-74.9	-1.5	-250.3
CCCCn1c(/N=C/c2ccc(N(C)C)cc2)nc2ccccc21	-0.3	21.5	-7.8	-16.2	-1.6	.
Cc1cc(C)nc(Sc2ccc([N+](=O)[O-])cc2[N+](=O)[O-])n1	17.3	-9.3	40.7*	-14.1	-3.4	29.3*
Nc1ccccc1SCC(=O)Nc1nc(-c2ccccc2)cs1	3.7	11.4	46.7*	23.1	-3.7	40.3*
CCC(C)N1C(=O)S/C(=C/c2ccc(N3CCOCC3)cc2C)C1=O (centres undefined)	1.1	19.0	-77.6	-93.4	0.1	.
COc1ccc(N2CCN(C(=O)Cn3cnc4c(cnn4-c4ccccc4)c3=O)CC2)cc1	0.1	11.1	-2.5	10.1	-1.6	.
O=C(Cn1ncc(N2CCOCC2)c(Cl)c1=O)c1ccc(Cl)cc1	13.2	24.9	-15.6	-10.5	0.8	.
NC(=O)c1nsc(C(=O)N(c2ccc(F)cc2)C(C(=O)NCC2CCCO2)c2c[nH]c3ccccc23)c1N (centres undefined)	0.6	.	8.8	-5.8	0.8	.
CCOC(=O)Cc1csc(NC(=S)NC(=O)c2ccc(C)cc2)n1	-3.3	25.6	69.8*	-5.1	0.7	88.9*
Cc1nn(C(C)(C)C)c(OC(=O)c2ccc(Br)o2)c1Sc1ccccc1	7.5	66.5	36.3*	8.8	2.2	31.1*
O=C1CC(c2ccc3c(c2)OCO3)CN1 (centres undefined)	-1.5	-10.1	38.3*	24.1	5.4	11.8
O=C(COc1ccccc1)Nc1cccc(-c2ccc(N3CCOCC3)nn2)c1	3.6	.	-89.8	-85.5	-1.2	.
COc1cccc(F)c1C(C[N+](=O)[O-])c1c(N)n(C)c(=O)n(C)c1=O (centres undefined)	20.5	68.2	0.4	13.3	-7.7	.
O=C(CSc1ncn[nH]1)NNC(=O)c1ccccc1	-0.1	.	-7.4	3.9	-1.5	.
C=C(C)C(=O)Nc1cccnc1Oc1ccc(F)cc1F	0.4	9.9	-4.6	-7.8	-1.5	.
CCN(CC(=O)N1CCOCC1)S(=O)(=O)c1ccc(F)cc1	-0.3	.	2.9	3.0	-2.6	.
CC(=O)Nc1ccc(/C=C(\C#N)C(=O)NC2CCCCC2)cc1	-1.5	6.2	45.9*	3.0	-5.4	-7.9
SMILES	CHOP UPR activ	CHOP inh	697 NFkB inh	Jurkat NFkB inh	XBP1 UPR activ	697 NFkB conf
CSc1nc2ccc3nc(NC(=O)c4ccc(C)cc4)sc3c2s1	3.2	16.2	-17.3	-12.2	9.1	.
CCCCc1ccc(-c2csc(/C(C#N)=C\c3ccc(C)o3)n2)cc1	0.4	-23.4	7.3	-10.8	-2.5	.
COc1ccc(NC2=C(Cl)C(=O)N(CCc3ccccc3)C2=O)cc1	5.0	2.4	-46.7	-31.2	5.3	.
CCC(=O)Nc1cccc(-c2ccc(N3CCC(C)CC3)nn2)c1	-2.5	.	-258.0	-71.4	-6.2	-322.5
COc1ccc(NC(=O)[C@@H]2CC=C[C@@H]3CCN(C4CCCCC4)C(=O)[C@@H]32)cc1	-1.5	.	35.6*	5.3	-3.0	18.5
COc1cc(C(=O)NCCC(=O)NCc2c(F)cc(F)cc2F)cc(OC)c1OC	1.1	.	3.5	13.8	-1.6	.
CCOc1ccc(CSC(=N)N)cc1Cl	-2.2	10.2	4.5	19.0	-0.9	.
